# Screening data as filed in PubChem.
# HIV Rev-RRE inh = HIV-1 Rev-RRE binding inhibitors, primary screen, biochemical, FRET, protein-RNA interaction. Rev peptide-RRE RNA binding. inhibition, % at 8 µM. 97,000 tested, 0.79% active;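 active means inhibition above the screen-wide mean plus 3 SD, cut at about 35% in these data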
# Target sequence (P05866 whole entry, looked up): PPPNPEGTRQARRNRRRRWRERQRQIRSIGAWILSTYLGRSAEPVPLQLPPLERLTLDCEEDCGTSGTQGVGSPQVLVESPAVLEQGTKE
#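 Test system – labelled RRE RNA duplex and labelled Rev peptide · Signal – fluorescein-to-Cy5 FRET, 480 nm excitation · Evaluation – % inhibition of FRET ratio versus controls · Benchmarks – DMSO low control, neomycin B high control · Incubation – 5 min RNA-compound premix plus 15 min binding step, 25 °C · Medium – HEPES pH 7.5 salt buffer with EDTA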
# CYP2C19 activ = human CYP2C19 activators, primary screen, biochemical, luminescence | Cytochrome P450 2C19 (Homo sapiens), P33261 | recombinant CYP2C19, luciferin-H EGE luminescence; stronger effect = higher value; 0 = fully inhibited enzyme, 1 = untreated enzyme | activation factor at 5 µM | 96,000 tested, under 10 active | AID 1025, 2008;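 active means activation factor of at least 2 at 5 µM in the primary screen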
# Target sequence (P33261 whole entry, looked up): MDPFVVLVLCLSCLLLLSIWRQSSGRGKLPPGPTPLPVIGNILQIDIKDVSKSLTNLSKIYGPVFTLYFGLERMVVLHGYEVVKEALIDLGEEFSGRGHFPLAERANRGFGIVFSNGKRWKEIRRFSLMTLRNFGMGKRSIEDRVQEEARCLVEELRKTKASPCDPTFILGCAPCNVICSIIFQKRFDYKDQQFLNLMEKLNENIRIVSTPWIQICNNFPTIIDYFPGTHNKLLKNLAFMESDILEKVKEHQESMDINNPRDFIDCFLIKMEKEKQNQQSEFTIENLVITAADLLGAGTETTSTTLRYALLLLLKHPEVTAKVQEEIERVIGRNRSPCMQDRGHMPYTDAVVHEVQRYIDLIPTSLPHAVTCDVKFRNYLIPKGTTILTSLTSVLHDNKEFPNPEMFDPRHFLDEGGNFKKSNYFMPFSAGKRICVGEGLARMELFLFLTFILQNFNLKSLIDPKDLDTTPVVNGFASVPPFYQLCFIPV
# CYP2C9 inhib = blockers of cytochrome P450 2C9 activity – biochemical, luminescence, ADME assay, primary screen | 96,000 tested, 20% active | CYP2C9 Supersomes, luciferin-H conversion | P11712 | AID 777, 2007 | inhibition, % at 5 µM;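 active means blocking of liver enzyme CYP2C9 beyond about 50% at 5 µM, limit read from the data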
# CYP2C19 inh = blockers of cytochrome P450 2C19 activity – biochemical, luminescence, ADME assay, primary screen. P33261. CYP2C19 Supersomes, luciferin-H EGE luminescence, 30 min. inhibition, % at 5 µM. 96,000 tested, 21% active. AID 778, 2007;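 active means CYP2C19 inhibition above a set limit at 5 µM in the primary screen, cut at about 50% in these data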
# Cav3 T inh = Cav3.2 calcium influx blockers – cell-based, Fluo-4 calcium fluorescence, FDSS, MLSMR library, primary screen | Voltage-dependent T-type calcium channel subunit alpha-1H (Homo sapiens), O95180 | Cav3.2-expressing cells; stronger effect = lower value | B-score at 10 µM | 100,000 tested, 4% active;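 active means single-dose well whose peak fluorescence ratio is a statistical outlier from its plate by either plate-standardised score or position-corrected B-score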
# CYP2C9 act = human CYP2C9 activators, primary screen, biochemical, luminescence; Cytochrome P450 2C9 (Homo sapiens), P11712; recombinant CYP2C9, luciferin-H conversion; stronger effect = higher value; factor 1 = untreated enzyme, 0 = blocked; activation factor at 5 µM; 96,000 tested, 1.4% active; AID 1024, 2008;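 active means activation factor of 2 or more for CYP2C9 at a 5 µM dose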
# Numbers stand for hits; 0 = inactive; - = no result shown. Compounds with a hit are over-represented: about 27% of the library has one in this group of screens.
SMILES,HIV Rev-RRE inh,CYP2C19 activ,CYP2C9 inhib,CYP2C19 inh,Cav3 T inh,CYP2C9 act
CC1(C)CC(=O)C2=C(C1)Nc1[nH]c(=S)[nH]c(=O)c1C2c1ccccc1 (configuration not stated),0,0,0,0,0,0
Cc1ccc(NC(=O)CN(C)C(=O)CSc2nc3ccccc3o2)cc1,0,0,0,0,-,0
CC(C)c1ccc(OCC(=O)NCc2ccco2)cc1,0,0,74,90,0,0
COC(=O)CSc1nc(C(C)C)nc2ccccc12,0,0,0,80,0,0
COc1ccc(-c2nc(CCNS(=O)(=O)c3ccc4c(c3)OCCO4)cs2)cc1,0,0,80,98,0,0
Cc1cc(-c2ccccc2)[nH]c(=O)c1S(=O)(=O)c1ccccc1,0,0,0,0,0,0
CCOC(=O)Cc1csc(NC(=O)c2ccc(S(=O)(=O)N3CCCC3)cc2)n1,0,0,87.9,79.4,0,0
O=C(CSc1ncnc2sc3c(c12)CCCCC3)NCc1ccco1,0,0,0,0,0,0
O=C1c2ccccc2C(Nc2cccnc2)N1Cc1ccc2c(c1)OCO2 (configuration not stated),-,0,0,57,0,0
O=C(/C=C/c1ccccc1)NCCc1ccccc1,-,-,-,-,0,-
Cc1ccc2c(c1)nnn2C1CCN(C(=O)C2CCCCC2)CC1,-,0,61,91,0,0
CC(C)c1nc2sc3c(SCC(=O)NCc4ccco4)ncnc3c2c2c1CCC2,-,0,70,59,0,0
CCOC(=O)CC1C(=O)NCCN1S(=O)(=O)c1ccc(Cl)cc1 (configuration not stated),0,0,0,0,0,0
CC(=O)c1c(C)nc2ccc(Br)cc2c1C(=O)O,0,0,0,0,-,0
O=C1c2ccccc2S(=O)(=O)c2cc(N3CCc4ccccc4C3)ccc21,-,-,-,-,0,-
Cc1ccc2occ(C(c3nnnn3C3CCCC3)N3CCN(C(=O)c4ccco4)CC3)c(=O)c2c1 (configuration not stated),0,0,83,82,0,0
COCCCN=C(c1ccco1)n1c(=S)nc(-c2ccco2)n(CCCOC)c1=S,0,0,61,0,0,0
COc1ccc(C(=O)CSc2nn3c(=O)c(C(C)(C)C)nnc3s2)cc1,0,0,0,0,0,0
COC(=O)C1CSc2[nH]c(=O)sc2C1c1ccc(O)c(OC)c1 (configuration not stated),0,0,0,0,0,0
Cn1ccnc1-c1nnn(-c2ccc(Cl)c(Cl)c2)n1,-,-,-,-,0,-
Cc1cccc(-c2nc(=S)c3c(o2)CCCC3)c1,0,0,0,0,0,2.5
Cc1nn(Cc2ccccc2Cl)c(C)c1N,0,0,0,75,-,0
Cc1nc(COC(=O)c2ccc(CO)cc2)cs1,0,0,0,64,0,0
O=C(COCCOCC(=O)N(c1ccccn1)C1CCCCC1)N(c1ccccn1)C1CCCCC1,0,-,-,-,0,-
O=C(Nc1ccccc1)C1=C[C@@H](C2CCCCC2)C[C@@H](OCCCCO)O1,-,-,-,-,0,-
SMILES,HIV Rev-RRE inh,CYP2C19 activ,CYP2C9 inhib,CYP2C19 inh,Cav3 T inh,CYP2C9 act
Cc1ccc(S(=O)(=O)N2CCC(C(N)=O)CC2)c(C)c1C,0,0,0,0,0,0
Cc1cccc(-c2nnc(-c3cccc(NC(=O)Cc4cccs4)c3)o2)c1,0,0,65,72,0,0
COc1ccc(N/C(=C(/C(Cl)=C(Cl)Cl)[N+](=O)[O-])n2nnc3ccccc32)cc1,0,0,55.4,0,0,0
CNC(=O)c1cc2c(=O)n3cccc(C)c3nc2n(C(C)C)c1=N,0,0,0,0,0,0
Cc1cc(C)cc(Nc2ncc3c(n2)CCCC3=O)c1,0,0,0,0,0,0
O=C(CCn1c(=O)oc2ccccc21)Nc1ccccc1,0,0,0,61,0,0
CCc1noc(C)c1C(=O)NCCc1ccc(OC)c(OC)c1,-,0,0,0,0,0
COC(=O)CCCCCC(CCC(=O)OC)NC(C)=O (configuration not stated),0,0,0,0,0,0
Cc1cccc(NC(=O)CSc2nnc(-c3ccc(S(=O)(=O)N4CCOCC4)cc3)n2C)c1,0,0,52,99,0,0
CCn1c(SCC(=O)Nc2ccc(NC(=O)c3ccco3)c(OC)c2)nc2ccccc2c1=O,0,0,0,0,0,0
CCn1c(SCC(=O)Nc2nc(C)c(C)s2)nnc1-c1ccco1,0,0,0,80,0,0
Cc1ccc2nc(C)cc(Nc3ccc4c(c3)OCCO4)c2c1,0,0,68,0,0,0
N#Cc1ccc(COc2ccc(CCO)cc2-n2nc3ccccc3n2)cc1,0,0,89,53,0,0
O=C(Cc1ccccc1)N/N=C/c1ccc(OCC(=O)Nc2ccccc2)cc1,0,0,0,0,0,0
COc1ccc2nc(NC(=O)C3CCN(S(=O)(=O)c4cccs4)CC3)sc2c1,0,0,67,84,0,0
CCOc1ccc(NS(=O)(=O)c2cc(Cl)ccc2OC)cc1,0,0,91,0,0,0
COCCN(CCOC)C(=O)c1c[nH]c2ccc(S(=O)(=O)N(C)c3ccc(F)cc3)cc2c1=O,0,0,0,0,0,0
NC(=S)NNC(=O)c1ccccc1,0,0,0,0,0,0
Cc1ccc(C)c(OCC(=O)N/N=C/c2ccsc2)c1,0,0,0,0,0,0
CCN(Cc1ccccc1)Cc1c(F)cccc1F,0,0,0,0,0,0
CCOc1ccccc1NC(=O)c1ccc2nccnc2c1,-,0,0,0,0,2.1
Cc1ccc(C)n1-n1cnc2sc(-c3ccccc3)cc2c1=O,0,0,0,0,0,0
Cc1ccc(/C=C/C(=O)c2cc(Br)ccc2OC(=O)c2ccco2)cc1,0,0,76,83,0,0
NC(=O)C1(N2CCCCC2)CCN(Cc2ccccc2Cl)CC1,0,0,0,80,0,0
Cc1c(Cl)cccc1NC(=O)CCC(=O)NNC(=O)c1ccccc1Cl,0,0,0,0,0,0
Oc1cc2ccccc2cc1-c1n[nH]c(=S)o1,0,0,68,0,0,0
